Reference: ChEMBL document CHEMBL1156780, “6-(Het)aryl-7-deazapurine ribonucleosides as novel potent cytostatic agents” (J Med Chem, 2010)

How the values were obtained:
DU-145 = test: Cytostatic activity against human DU145 cells after 5 days by SRB assay; type: functional; settings: DU-145, 120 h
In short: (§1)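 Cells seeded in RPMI (colon, breast, lung lines), MEM (Du145) or F12K (PC3) with 10% FBS, 37 °C overnight. Day-zero plates fixed with cold 10% TCA. Compounds added as 5-fold serial dilutions for 5 days. Fixed, stained with 0.057% SRB in 1% acetic acid, dye solubilized in 10 mM Tris pH 10.5, A500 read. Growth % corrected for day-0 OD; GIC₅₀ from sigmoidal fit.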

[1] = Cytotoxicity against human HeLaS3 cells after 3 days by XTT assay; type: functional, cell-based; settings: HeLa S3, 72 h
A549 = test: Cytostatic activity against human A549 cells after 5 days by SRB assay; type: functional; settings: A549, 120 h; in short: as §1
[2] = Cytostatic activity against human Hs578 cells after 5 days by SRB assay; type: functional; settings: Hs578, 120 h; in short: as §1
HL-60 = test: Cytotoxicity against human HL60 cells after 3 days by XTT assay; type: functional, cell-based; settings: HL-60, 72 h
In short: (§2)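 Cell viability of CCRF-CEM, HL60 and HeLa cells measured by XTT assay after 72 h incubation with compounds. IC₅₀ taken as mean of 2–4 independent experiments.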

HCT-116 = test: Cytostatic activity against human HCT116 cells after 5 days by SRB assay; type: functional; settings: HCT-116, 120 h; in short: as §1
CCRF-CEM = test: Cytotoxicity against human CCRF-CEM cells after 3 days by XTT assay; type: functional, cell-based; settings: 72 h; in short: as §2
PC-3 = test: Cytotoxicity against human PC3 cells after 5 days by SRB assay; type: functional; settings: PC-3, 120 h; in short: as §1
HCT-15 = test: Cytotoxicity against human HCT15 cells after 5 days by SRB assay; type: functional; settings: HCT-15, 120 h; in short: as §1
NCI-H23 = test: Cytotoxicity against human NCI-H23 cells after 5 days by SRB assay; type: functional; settings: NCI-H23, 120 h; in short: as §1
BT-549 = test: Cytotoxicity against human BT549 cells after 5 days by SRB assay; type: functional; settings: BT-549, 120 h; in short: as §1

GI50 (DU-145) [µM]	GI50 (A549) [µM]	GI50 (HCT-116) [µM]	SMILES	IC50 [1] [µM]	GI50 [2] [µM]	IC50 (HL-60) [µM]	IC50 (CCRF-CEM) [µM]	GI50 (PC-3) [µM]	GI50 (HCT-15) [µM]	GI50 (NCI-H23) [µM]	GI50 (BT-549) [µM]
> 10	> 10	> 10	OC[C@H]1O[C@@H](n2ccc3c(Cc4ccccc4)ncnc32)[C@H](O)[C@@H]1O	> 7.5	> 10	> 10	3.8	–	–	–	–
0.89	> 10	> 10	OC[C@H]1O[C@@H](n2cc(F)c3c(-c4c[nH]cn4)ncnc32)[C@H](O)[C@@H]1O	12.2	2.1	–	1.8	–	–	–	–
0.013	0.38	0.27	OC[C@H]1O[C@@H](n2cc(Cl)c3c(-c4cccs4)ncnc32)[C@H](O)[C@@H]1O	28.2	1.6	5.5	2.7	–	–	–	–
0.019	0.41	0.48	OC[C@H]1O[C@@H](n2ccc3c(-c4nccs4)ncnc32)[C@H](O)[C@@H]1O	0.13	0.29	1.2	0.39	–	–	–	–
0.005	0.11	0.039	OC[C@H]1O[C@@H](n2cc(F)c3c(-c4ccco4)ncnc32)[C@H](O)[C@@H]1O	8	0.18	1.2	1.4	0.075	0.057	4.3	0.11
0.009	0.19	0.45	OC[C@H]1O[C@@H](n2cc(F)c3c(-c4ccc[nH]4)ncnc32)[C@H](O)[C@@H]1O	0.23	0.31	3.3	0.41	–	–	–	–
0.005	0.06	0.018	OC[C@H]1O[C@@H](n2cc(F)c3c(-c4ccoc4)ncnc32)[C@H](O)[C@@H]1O	0.17	0.18	2	1	–	–	–	–
1.3	> 10	> 10	COc1ccc(-c2ncnc3c2ccn3[C@@H]2O[C@H](CO)[C@@H](O)[C@H]2O)cc1	> 10	> 10	> 10	10.9	–	–	–	–
0.73	> 10	> 10	OC[C@H]1O[C@@H](n2ccc3c(-c4ccc(F)cc4)ncnc32)[C@H](O)[C@@H]1O	2.9	2.5	52.7	23.2	–	–	–	–
0.03	0.36	0.5	OC[C@H]1O[C@@H](n2ccc3c(-c4cc[nH]c4)ncnc32)[C@H](O)[C@@H]1O	0.26	0.44	1.2	0.28	–	–	–	–
0.01	0.13	0.25	OC[C@H]1O[C@@H](n2cc(F)c3c(-c4cc[nH]c4)ncnc32)[C@H](O)[C@@H]1O	8.9	0.36	1.9	0.93	–	–	–	–
0.018	0.38	0.1	OC[C@H]1O[C@@H](n2cc(Cl)c3c(-c4ccsc4)ncnc32)[C@H](O)[C@@H]1O	0.34	0.11	1.6	1	–	–	–	–
0.63	> 10	> 10	OC[C@H]1O[C@@H](n2ccc3c(-c4ccc[nH]4)ncnc32)[C@H](O)[C@@H]1O	–	1.3	–	10	–	–	–	–
0.054	1.1	2	OC[C@H]1O[C@@H](n2cc(Cl)c3c(-c4ccoc4)ncnc32)[C@H](O)[C@@H]1O	2.7	1.6	2.5	1.1	–	–	–	–
0.066	0.38	0.14	OC[C@H]1O[C@@H](n2cc(F)c3c(-c4ccsc4)ncnc32)[C@H](O)[C@@H]1O	0.21	0.81	4.9	0.56	–	–	–	–
> 10	> 10	> 10	OC[C@H]1O[C@@H](n2ccc3c(-c4cccnc4)ncnc32)[C@H](O)[C@@H]1O	> 10	> 10	> 10	> 10	–	–	–	–
–	–	–	Nc1nc(Cl)nc2c1ncn2[C@@H]1O[C@H](CO)[C@@H](O)[C@@H]1F [CLOFARABINE]	–	–	–	–	0.063	0.18	0.04	0.065
0.032	0.63	0.22	OC[C@H]1O[C@@H](n2ccc3c(-c4ccsc4)ncnc32)[C@H](O)[C@@H]1O	–	0.71	> 40	4	–	–	–	–
0.075	6.2	5.7	OC[C@H]1O[C@@H](n2ccc3c(-c4cn[nH]c4)ncnc32)[C@H](O)[C@@H]1O	4.1	3.1	–	1	–	–	–	–
1.1	> 10	> 10	OC[C@H]1O[C@@H](n2ccc3c(-c4ccccc4)ncnc32)[C@H](O)[C@@H]1O	> 40	> 10	–	4	–	–	–	–
1.2	4.4	2.6	CCc1ncnc2c1ccn2[C@@H]1O[C@H](CO)[C@@H](O)[C@H]1O	3.6	4.7	5.6	1.25	–	–	–	–
0.024	0.9	1.3	OC[C@H]1O[C@@H](n2cc(F)c3c(-c4nccs4)ncnc32)[C@H](O)[C@@H]1O	3.1	0.57	1	0.55	–	–	–	–
0.14	2.5	1.4	OC[C@H]1O[C@@H](n2cc(Cl)c3c(-c4ccccc4)ncnc32)[C@H](O)[C@@H]1O	0.42	> 10	1.2	0.91	–	–	–	–
0.41	3.3	7.3	OC[C@H]1O[C@@H](n2ccc3c(-c4ccn[nH]4)ncnc32)[C@H](O)[C@@H]1O	1.1	3.9	10.1	0.91	–	–	–	–
0.39	4.9	> 10	OC[C@H]1O[C@@H](n2ccc3c(-c4ccccn4)ncnc32)[C@H](O)[C@@H]1O	–	> 10	> 40	1.5	–	–	–	–
0.094	2.6	3.7	OC[C@H]1O[C@@H](n2ccc3c(-c4c[nH]cn4)ncnc32)[C@H](O)[C@@H]1O	3.3	1.9	–	0.71	–	–	–	–
0.03	0.25	0.45	OCc1ncnc2c1ccn2[C@@H]1O[C@H](CO)[C@@H](O)[C@H]1O	0.35	0.053	2.2	0.45	–	–	–	–
0.58	> 10	> 10	OC[C@H]1O[C@@H](n2cc(F)c3c(-c4ccccc4)ncnc32)[C@H](O)[C@@H]1O	2.6	> 10	> 40	3.1	–	–	–	–

SMILES	GI50 (DU-145) [µM]	GI50 (A549) [µM]	GI50 (HCT-116) [µM]	IC50 [1] [µM]	GI50 [2] [µM]	IC50 (HL-60) [µM]	IC50 (CCRF-CEM) [µM]	GI50 (PC-3) [µM]	GI50 (HCT-15) [µM]	GI50 (NCI-H23) [µM]	GI50 (BT-549) [µM]
OC[C@H]1O[C@@H](n2ccc3c(-c4ccc[se]4)ncnc32)[C@H](O)[C@@H]1O	0.028	0.23	0.34	7.4	0.29	2.8	1.5	–	–	–	–
